According to ChEMBL document CHEMBL3120099, “Novel S1P(1) receptor agonists--part 2: from bicyclo[3.1.0]hexane-fused thiophenes to isobutyl substituted thiophenes” (J Med Chem, 2014):

Assays:
[1] = target: Sphingosine 1-phosphate receptor 3 (Homo sapiens, UniProt Q99500); experiment: Agonist activity at human recombinant S1P3 receptor expressed in CHO cells assessed as membrane-bound 35S-GTPgammaS incubated 30 mins prior to substrate addition measured after 1 hr by topcount scintillation counting analysis; format: functional, cell-based
[2] = target: Sphingosine 1-phosphate receptor 1 (Homo sapiens, UniProt P21453); experiment: Agonist activity at human recombinant S1P1 receptor expressed in CHO cells assessed as membrane-bound 35S-GTPgammaS incubated 30 mins prior to substrate addition measured after 1 hr by topcount scintillation counting analysis; format: functional, cell-based
Homo sapiens = species on record: Homo sapiens; experiment: Selectivity ratio of EC50 for human recombinant S1P3 receptor to EC50 for human recombinant S1P1 receptor
How it was run: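 GDP was 1 μM for S1P1 and 3 μM for S1P3. Compounds (up to 10 μM) were preincubated 30 min at rt, then incubated 1 h at rt. Bound label was counted after filtration. 10 μM S1P defined maximum. EC50s are geometric means of ≥3 independent duplicate runs.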

[3] = Plasma concentration in Wistar rat at 10 mg/kg, po after 6 hrs; format: ADME, organism-based; design: dose 10 mg/kg, route oral
[4] = Plasma concentration in Wistar rat at 10 mg/kg, po after 24 hrs; format: ADME, organism-based; design: dose 10 mg/kg, route oral
[5] = Plasma concentration in Wistar rat at 10 mg/kg, po after 3 hrs; format: ADME, organism-based; design: dose 10 mg/kg, route oral
Rattus norvegicus [6] = experiment: Lymphopenic activity in Wistar rat assessed as reduction in blood lymphocyte count at 10 mg/kg, po after 6 hrs; format: functional; design: scale not given: the % may be the effect or the level left
How it was run: (§1)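 Normotensive male Wistar rats given 1–10 mg/kg by gavage in 5% DMSO/7.5% succinylated gelatin. Blood taken before and 3, 6 and 24 h after dosing, with later times for some compounds. Lymphocytes counted by hematology analyzer. % LC change calculated per animal relative to the predose value (=100%). Mean ± SEM.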

Rattus norvegicus [7] = experiment: Lymphopenic activity in Wistar rat assessed as reduction in blood lymphocyte count at 10 mg/kg, po after 24 hrs; format: functional; how it was run: as §1
Rattus norvegicus [8] = experiment: Lymphopenic activity in Wistar rat assessed as reduction in blood lymphocyte count at 10 mg/kg, po after 3 hrs; format: functional; design: scale not given: the % may be the effect or the level left; how it was run: as §1
[9] = AUC (0 to 24 hrs) in Wistar rat mesenteric lymph at 10 mg/kg, po; format: ADME, organism-based, Mesenteric lymph node; design: time < 24 hr, dose 10 mg/kg, route oral; conditions: in vivo
[10] = Cmax in Wistar rat plasma at 10 mg/kg, po; format: ADME, organism-based; design: dose 10 mg/kg, route oral
How it was run: (§2)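 Male Wistar rats given 10 mg/kg orally in 5% DMSO/succinylated gelatin. At selected times, anesthesia with thiobutobarbital 150 mg/kg ip, laparotomy and thoracic lymph duct catheter. Mesenteric lymph collected for at least 10 min, with a plasma sample at mid-collection. Methanol precipitation, then LC-MS-MS with internal standard.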

[11] = Cmax in Wistar rat mesenteric lymph at 10 mg/kg, po; format: ADME, organism-based, Mesenteric lymph node; design: dose 10 mg/kg, route oral; how it was run: as §2
[12] = Lipophilicity, log D of the compound at pH 7.4; format: physicochemical; conditions: buffer
[13] = Tmax in Wistar rat mesenteric lymph at 10 mg/kg, po; format: ADME, organism-based, Mesenteric lymph node; design: dose 10 mg/kg, route oral; how it was run: as §2
Plasma = experiment: AUC (0 to 24 hrs) in Wistar rat plasma at 10 mg/kg, po; format: ADME, organism-based; design: time < 24 hr, dose 10 mg/kg, route oral; conditions: in vivo
[14] = Tmax in Wistar rat plasma at 10 mg/kg, po; format: ADME, organism-based; design: dose 10 mg/kg, route oral; how it was run: as §2

Chain of Sphingosine 1-phosphate receptor 1 (P21453 whole entry): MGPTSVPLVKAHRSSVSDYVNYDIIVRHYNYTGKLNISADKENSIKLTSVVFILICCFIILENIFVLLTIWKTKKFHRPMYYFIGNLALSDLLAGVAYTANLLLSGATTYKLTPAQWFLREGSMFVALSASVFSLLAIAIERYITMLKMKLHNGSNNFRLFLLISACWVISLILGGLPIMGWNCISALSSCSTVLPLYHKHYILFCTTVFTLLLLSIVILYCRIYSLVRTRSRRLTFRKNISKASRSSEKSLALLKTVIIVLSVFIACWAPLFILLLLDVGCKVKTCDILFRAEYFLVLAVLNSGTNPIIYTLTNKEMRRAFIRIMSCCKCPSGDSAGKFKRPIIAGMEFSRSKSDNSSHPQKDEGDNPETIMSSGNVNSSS
Chain of Sphingosine 1-phosphate receptor 3 (Q99500 whole entry): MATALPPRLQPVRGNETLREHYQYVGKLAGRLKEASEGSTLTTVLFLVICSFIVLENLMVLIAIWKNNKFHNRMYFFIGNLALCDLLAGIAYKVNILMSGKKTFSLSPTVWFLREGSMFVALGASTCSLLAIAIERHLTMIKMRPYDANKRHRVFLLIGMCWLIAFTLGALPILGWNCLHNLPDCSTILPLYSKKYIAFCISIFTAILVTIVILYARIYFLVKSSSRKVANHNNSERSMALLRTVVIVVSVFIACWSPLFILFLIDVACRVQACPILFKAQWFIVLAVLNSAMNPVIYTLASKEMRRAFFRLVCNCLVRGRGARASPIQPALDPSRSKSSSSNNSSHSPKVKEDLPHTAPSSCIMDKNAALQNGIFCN

SMILES	EC50 [1] [µM]	EC50 [2] [µM]	further results
CCc1cc(-c2noc(-c3sc(CC)c4c3CCC3(CCCC3)C4)n2)cc(C)c1OC[C@@H](O)CNC(=O)CO	0.011	0.0047	
CCc1cc(CCC(=O)c2scc3c2CCC(C)(C)C3)cc(C)c1OC[C@@H](O)CNC(=O)CO	5.27	0.0048	Ratio EC50 (Homo sapiens): 100
Cc1cc(CCC(=O)c2ccc(CC(C)C)s2)cc(C)c1OCC(O)CNC(=O)CO (racemic)	0.59	0.0077	
CCc1sc(C(=O)CCc2cc(C)c(OC[C@@H](O)CO)c(C)c2)c2c1CC(CC)(CC)CC2	0.025	0.0004	
CCc1ccc(-c2nc(-c3cc(C)c(OCC(O)CNC(=O)CO)c(C)c3)no2)s1 (racemic)	1.86	0.0043	concentration at 6 h [3]: 190 ng/mL; concentration at 24 h [4]: < 2 ng/mL; concentration at 3 h [5]: 490 ng/mL
CCc1sc(C(=O)CCc2cc(C)c(OCC(O)CO)c(C)c2)c2c1C[C@@H](O)CC2 (mixture of isomers)	> 10	0.86	
CCc1ccc(-c2nc(-c3cc(C)c(OC[C@@H](O)CNC(=O)CO)c(C)c3)no2)s1			Activity (Rattus norvegicus [6]): -77%; % change in blood lymphocyte count from predose (Rattus norvegicus [7]): 12%; Activity (Rattus norvegicus [8]): -73%
CCc1cc(-c2noc(-c3sc(OC)c4c3CCC(C)(C)C4)n2)cc(C)c1OC[C@@H](O)CNC(=O)CO	0.083	0.0018	
Cc1cc(CCC(=O)c2sc(C)c3c2CCC(C)(C)C3)cc(C)c1OC[C@H](O)CO	1.1	0.0034	Ratio EC50 (Homo sapiens): 100
CCc1cc(-c2noc(-c3sc(C)c4c3CCC(C)(C)C4)n2)cc(C)c1OCC(O)CNC(=O)CO (racemic)	0.122	0.0015	
CCc1sc(C(=O)CCc2cc(C)c(OCC(O)CO)c(C)c2)c2c1C[C@@](C)(O)CC2 (mixture of isomers)	> 10	0.079	
CCc1cc(-c2noc(-c3sc(CC)c4c3CCC(CC)(CC)C4)n2)cc(C)c1OC[C@@H](O)CNC(=O)CO	0.0012	0.006	
CCc1cc(-c2noc(-c3sc(CC)c4c3CCC(C)(C)C4)n2)cc(C)c1OCCNCCC(=O)O	0.0058	0.0014	AUC [9]: 60400 ng·h/mL; Cmax [10]: 813 ng/mL; Cmax [11]: 9530 ng/mL; logD [12]: 4.9; Tmax [13]: 0.75 h; AUC (Plasma): 16300 ng·h/mL; Tmax [14]: 8 h
Cc1cc(CCC(=O)c2sc(C)c3c2CCC(C)(C)C3)cc(C)c1OCCCNCCO	> 10	0.048	
CCc1cc(-c2noc(-c3sc(CC)c4c3CCC3(CC3)C4)n2)cc(C)c1OC[C@@H](O)CNC(=O)CO	0.024	0.0011	
CCc1sc(C(=O)CCc2cc(C)c(OC[C@@H](O)CO)c(C)c2)c2c1CC(C)(C)CC2	0.126	0.0004	
Cc1cc(CCC(=O)c2sc(C)c3c2CCC(C)(C)C3)cc(C)c1OCCCO	4.45	0.071	
Cc1cc(CCC(=O)c2sc(C)c3c2CCC(C)(C)C3)cc(C)c1OCCO	4.45	0.019	
Cc1cc(CCC(=O)c2sc(C)c3c2CCC(C)(C)C3)cc(C)c1CCC(=O)O	> 10	0.021	
Cc1cc(CCC(=O)c2sc(C)c3c2CCC(C)(C)C3)cc(C)c1OCC(O)CNCCC(=O)O (racemic)	0.569	0.0012	
CCc1c(-c2nc(-c3cc(C)c(OCC(O)CNC(=O)CO)c(C)c3)no2)sc(C)c1CC(C)C (racemic)	0.172	0.0066	Activity (Rattus norvegicus [6]): -40%; % change in blood lymphocyte count from predose (Rattus norvegicus [7]): -25%; Activity (Rattus norvegicus [8]): -30%
Cc1cc(CCC(=O)c2sc(C)c3c2CCC(C)(C)C3)cc(C)c1OC[C@@H](O)CO	1.4	0.0026	Ratio EC50 (Homo sapiens): 100
Cc1cc(-c2noc(-c3sc(C)c(CC(C)C)c3C)n2)cc(C)c1OCC(O)CNC(=O)CO (racemic)	0.074	0.0005	Activity (Rattus norvegicus [6]): -86%; % change in blood lymphocyte count from predose (Rattus norvegicus [7]): -93%; Activity (Rattus norvegicus [8]): -78%
CCc1sc(C(=O)CCc2cc(C)c(OCC(O)CO)c(C)c2)c2c1CC(C)CC2 (mixture of isomers)	0.599	0.0016	
